In ChEMBL document CHEMBL4732100, “Water-soluble inhibitors of ABCG2 (BCRP) - A fragment-based and computational approach” (Eur J Med Chem, 2021):
pIC50: −log10 of the molar value. Converted amounts (≈) assume the structure as drawn.

Columns and labels:
[1] = target: T1, Broad substrate specificity ATP-binding cassette transporter ABCG2 (Homo sapiens, UniProt Q9UNQ0); assay: Inhibition of human ABCG2 in human MCF7/Topo cells assessed as accumulation of substrate Hoechst […] stain measured after 2 hrs by fluorometric microplate reader assay; format: cell-based; conditions: for pIC50: read-out: IC50
T1 sequence (Q9UNQ0 whole entry): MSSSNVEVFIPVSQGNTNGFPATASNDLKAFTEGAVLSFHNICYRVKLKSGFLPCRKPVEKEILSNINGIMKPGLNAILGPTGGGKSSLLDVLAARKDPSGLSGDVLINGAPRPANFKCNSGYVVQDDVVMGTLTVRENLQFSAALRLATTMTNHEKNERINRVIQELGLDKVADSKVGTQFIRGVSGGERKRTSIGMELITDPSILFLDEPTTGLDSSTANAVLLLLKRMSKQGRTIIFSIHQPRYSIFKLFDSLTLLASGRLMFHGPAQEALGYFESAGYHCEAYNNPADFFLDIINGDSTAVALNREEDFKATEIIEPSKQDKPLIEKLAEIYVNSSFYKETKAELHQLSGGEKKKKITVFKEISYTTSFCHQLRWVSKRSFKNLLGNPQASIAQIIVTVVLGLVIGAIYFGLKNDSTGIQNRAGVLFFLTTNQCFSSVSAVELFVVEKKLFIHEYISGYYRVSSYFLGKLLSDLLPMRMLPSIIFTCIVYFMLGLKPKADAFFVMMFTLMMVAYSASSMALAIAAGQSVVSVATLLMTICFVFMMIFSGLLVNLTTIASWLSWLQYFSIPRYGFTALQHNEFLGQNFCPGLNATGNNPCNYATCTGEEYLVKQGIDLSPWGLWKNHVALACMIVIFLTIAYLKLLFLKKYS

[2] = Stability of compound in human plasma at 200 uM measured up to 24 hrs by HPLC-MS analysis; format: ADME, cell-free
In short: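 Compound from 10 mM DMSO stock incubated in human CPD plasma at 37 °C for up to 24 h. Samples filtered (0.2 µm). Analyzed by RP-HPLC on a C8 column with acetonitrile/0.05% aq TFA gradient 20:80→95:5 over 12 min and UV detection at 220 nm. HPLC-MS run at 0 h and 24 h.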

[3] = target: ATP-dependent translocase ABCB1 (Homo sapiens, UniProt P08183); assay: Inhibition of ABCB1 in human KB-V1 cells assessed as accumulation of substrate calcein-AM stain measured after 10 mins by fluorometric microplate reader assay; format: cell-based; conditions: for IC50: kb-v1; for pIC50: read-out: IC50
ATP-dependent translocase ABCB1, sequence (P08183 whole entry): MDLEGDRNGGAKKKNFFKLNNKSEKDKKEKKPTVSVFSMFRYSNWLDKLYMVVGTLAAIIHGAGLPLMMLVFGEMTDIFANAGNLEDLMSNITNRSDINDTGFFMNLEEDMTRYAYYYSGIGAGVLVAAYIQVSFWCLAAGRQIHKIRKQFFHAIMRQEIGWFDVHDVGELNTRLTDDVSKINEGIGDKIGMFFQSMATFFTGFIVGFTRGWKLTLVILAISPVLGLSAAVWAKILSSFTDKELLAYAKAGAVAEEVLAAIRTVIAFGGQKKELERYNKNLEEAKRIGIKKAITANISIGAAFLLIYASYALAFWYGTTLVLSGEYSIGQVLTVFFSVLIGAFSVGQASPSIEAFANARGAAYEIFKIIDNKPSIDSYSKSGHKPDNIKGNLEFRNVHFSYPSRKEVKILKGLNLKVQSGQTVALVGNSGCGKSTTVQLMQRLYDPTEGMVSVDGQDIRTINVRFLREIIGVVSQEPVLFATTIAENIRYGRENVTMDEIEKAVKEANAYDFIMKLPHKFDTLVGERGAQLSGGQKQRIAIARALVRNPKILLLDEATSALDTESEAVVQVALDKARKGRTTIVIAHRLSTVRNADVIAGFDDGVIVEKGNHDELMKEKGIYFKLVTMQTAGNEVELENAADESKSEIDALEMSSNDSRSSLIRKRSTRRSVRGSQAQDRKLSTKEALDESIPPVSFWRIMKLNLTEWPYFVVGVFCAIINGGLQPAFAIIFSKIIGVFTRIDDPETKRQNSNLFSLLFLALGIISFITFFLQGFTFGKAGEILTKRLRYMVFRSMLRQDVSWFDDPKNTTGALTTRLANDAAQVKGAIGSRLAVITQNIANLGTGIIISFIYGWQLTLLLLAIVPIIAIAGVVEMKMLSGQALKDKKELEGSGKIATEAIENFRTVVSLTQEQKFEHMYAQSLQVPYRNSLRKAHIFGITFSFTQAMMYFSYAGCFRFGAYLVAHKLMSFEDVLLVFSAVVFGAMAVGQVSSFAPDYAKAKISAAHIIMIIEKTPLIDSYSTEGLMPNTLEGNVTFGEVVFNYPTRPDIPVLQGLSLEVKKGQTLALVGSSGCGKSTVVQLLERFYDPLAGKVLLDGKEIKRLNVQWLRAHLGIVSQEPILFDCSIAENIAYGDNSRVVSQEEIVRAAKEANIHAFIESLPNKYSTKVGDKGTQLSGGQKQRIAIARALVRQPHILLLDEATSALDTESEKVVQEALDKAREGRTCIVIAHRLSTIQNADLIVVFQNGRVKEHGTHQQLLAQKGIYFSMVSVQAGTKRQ
In short: (§1)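 KB-V1 cells (ABCB1-overexpressing KB variant) kept under 330 nM vinblastine. Calcein-AM accumulation read by fluorescence after intracellular cleavage to calcein. Compounds tested up to 100 µM. Inhibition is normalized to 10 µM tariquidar set to 100% (Imax). Mean ± SEM from ≥3 experiments in triplicate.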

ABCG2 [4] = target: T2, ABCG2 (Homo sapiens, UniProt Q9UNQ0); assay: Substrate activity at ABCG2 in human MCF7/Topo cells assessed as increase in ATPase activity measured after 1 hr by colorimetric assay relative to sulfasalazine; format: cell-based; conditions: read-out: Imax
T2 sequence (Q9UNQ0 whole entry): T1 sequence (Q9UNQ0 whole entry)
In short: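 Membranes prepared from MCF-7/Topo cells: homogenized in TMEP buffer pH 7 with protease inhibitors, 500 g spin, then 100,000 g for 1 h. Released inorganic phosphate read by molybdenum blue reaction. Basal activity set to 0% and 30 µM sulfasalazine to 100%. Concentration-response data; mean ± SEM of ≥3 experiments in triplicate.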

[5] = Thermodynamic solubility of compound in PBS at pH 7.4 […] by shake-flask method; format: physicochemical; conditions: buffer
ABCG2 [6] = target: T2, ABCG2; assay: Inhibition of human ABCG2 in human MCF7/Topo cells assessed as accumulation of substrate Hoechst […] stain at 10 uM measured after 2 hrs by fluorometric microplate reader assay relative to FTC; format: cell-based; conditions: read-out: Imax
[7] = Kinetic solubility of compound in PBS at pH 7.4 measured after 2 hrs by turbidimetric measurement; conditions: read-out: Kinetic_solubility
[8] = Inhibition of human ABCC1 expressed in MDCK-MRP1 cells assessed as accumulation of substrate calcein-AM stain measured after 1 hr by fluorometric microplate reader assay; format: cell-based, Canis lupus familiaris; conditions: for pIC50: read-out: IC50
In short: (§2)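 MDCK.2 cells transfected with human ABCC1 (MDCK.2-MRP1), trypsinized with 2X trypsin/EDTA for 30 min. Calcein-AM accumulation measured fluorometrically. Compounds tested up to 100 µM. Inhibition is normalized to 30 µM reversan set to 100% (Imax). Mean ± SEM from ≥3 experiments in triplicate.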

ABCB1 = ABCB1 (Homo sapiens, UniProt P08183); assay: Inhibition of ABCB1 in human KB-V1 cells assessed as accumulation of substrate calcein-AM stain at 10 uM measured after 10 mins by fluorometric microplate reader assay relative to Tariquidar; format: cell-based; conditions: probe calcein-AM, read-out: Imax; in short: as §1
ABCB1, sequence (P08183 whole entry): as above

[9] = Cytotoxicity against human MCF7/Topo cells assessed as inhibition of cell proliferation at 10 uM measured by crystal violet based microplate reader assay
In short: (§3)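 MCF-7/Topo cells grown in DMEM/High with 2% (v/v) 200 mM L-glutamine and 10% FCS at 37 °C, 5% CO2, kept under 550 nM topotecan. Long-term incubation with inhibitor. Value given as corrected T/C = (T−C0)/(C−C0)·100 from absorbance; cytocidal effect (T−C0)/C0·100 when T<C0. Mean ± SEM of two to three experiments, each in octuplicate.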

MDCK-MRP1 = assay: Inhibition of human ABCC1 expressed in MDCK-MRP1 cells assessed as accumulation of substrate calcein-AM stain at 30 uM measured after 1 hr by fluorometric microplate reader assay relative to Reversan; format: cell-based; conditions: Canis lupus familiaris; in short: as §2
[10] = Cytotoxicity against human MCF7/Topo cells assessed as inhibition of cell proliferation at 1 uM measured by crystal violet based microplate reader assay; in short: as §3

Row | pIC50 [1] | Stabilty [2] | IC50 [3] | Emax at 1 h (ABCG2 [4]) | Therm_solubility [5] | Emax at 2 h, 10 µM (ABCG2 [6]) | solubility kinetic at 2 h [7] | IC50 [8] | IC50 ([1]; mcf7/topo) | Emax at 10 min, 10 µM (ABCB1) | pIC50 [3] | pIC50 [8] | SMILES | Activity [9] | Imax (MDCK-MRP1) | Activity [10]
1 | 6.96 | Stable | Not Active | 29% | 1.228 µM | 103% | 7 µM (≈ 3.1 µg/mL) | Not Active | – | – | – | – | Cc1ccc(-c2cn(CCN3CCCC3)nn2)c(NC(=O)c2cc(=O)c3ccccc3o2)c1 | – | – | –
2 | 5.72 | – | Not Active | – | – | 86% | – | Not Active | – | – | – | – | COC(=O)c1ccc(Br)cc1NC(=O)c1ccc2ccccc2n1 | – | – | –
3 | 6.35 | – | Not Active | – | < 0.1 µM | 91% | 3 µM (≈ 1.17 µg/mL) | Not Active | – | – | – | – | Cc1ccc(-c2cn(CCO)nn2)c(NC(=O)c2cc(=O)c3ccccc3o2)c1 | – | – | –
4 | – | – | Not Active | – | – | – | 10 µM (≈ 4.46 µg/mL) | Not Active | Not Active | – | – | – | CCC(=O)c1ccc(-c2cn(CC(=O)O)nn2)cc1NC(=O)c1cc(=O)c2ccccc2o1 | – | – | –
5 | 6.73 | – | – | 46% | 1.144 µM | 108% | 10 µM (≈ 4.6 µg/mL) | – | – | > 13% | < 5.80 | < 5.83 | Cc1ccc(-c2cn(CCN3CCOCC3)nn2)c(NC(=O)c2cc(=O)c3ccccc3o2)c1 | Non-Toxic | > 22% | –
6 | 6.60 | – | Not Active | – | < 0.1 µM | 70% | 3 µM (≈ 2 µg/mL) | Not Active | – | – | – | – | CCC(=O)c1ccc(-c2cn(-c3ccc(CCN4CCc5cc(OC)c(OC)cc5C4)cc3)nn2)cc1NC(=O)c1ccc2ccccc2c1 | – | – | –
7 | 7.09 | – | Not Active | – | < 0.1 µM | 75% | 10 µM (≈ 6.32 µg/mL) | Not Active | – | – | – | – | CCC(=O)c1ccc(-c2cn(-c3ccc(CCN4CCc5cc(OC)c(OC)cc5C4)cc3)nn2)cc1NC(=O)c1cccc(N)n1 | – | – | –
8 | – | – | Not Active | – | 0.078 µM | – | 3 µM (≈ 2 µg/mL) | – | – | – | – | – | CCC(=O)c1ccc(-c2cn(-c3ccc(CCN4CCc5cc(OC)c(OC)cc5C4)cc3)nn2)cc1NC(=O)c1ccc2ccccc2n1 | – | – | –
9 | 6.85 | – | Not Active | – | 0.109 µM | 91% | 10 µM (≈ 4.02 µg/mL) | Not Active | – | – | – | – | COC(=O)c1ccc(Br)cc1NC(=O)c1cc(=O)c2ccccc2o1 | – | – | –
10 | – | – | Not Active | – | – | – | – | – | – | – | – | – | COC(=O)c1ccc(-c2cn(-c3ccc(CCN4CCc5cc(OC)c(OC)cc5C4)cc3)nn2)cc1NC(=O)c1ccc2ccccc2n1 | – | – | –
11 | 6.94 | – | Not Active | – | < 0.1 µM | 95% | 1 µM (≈ 0.651 µg/mL) | Not Active | – | – | – | – | CCC(=O)c1ccc(-c2cn(-c3ccc(CCN4CCc5cc(OC)c(OC)cc5C4)cc3)nn2)cc1NC(=O)c1cccc(Cl)n1 | – | – | –
12 | 6.94 | – | – | – | 0.119 µM | 68% | 3 µM (≈ 1.94 µg/mL) | Not Active | – | > 13% | < 5.56 | – | CCC(=O)c1ccc(-c2cn(-c3ccc(CCN4CCc5cc(OC)c(OC)cc5C4)cc3)nn2)cc1NC(=O)c1ccc(OC)cn1 | – | – | –
13 | 6.51 | – | – | – | 0.999 µM | 95% | 10 µM (≈ 5.02 µg/mL) | – | – | 92% | 5.87 | 5.68 | CCC(=O)c1ccc(-c2cn(CCN3CCOCC3)nn2)cc1NC(=O)c1cc(=O)c2ccccc2o1 | – | 66% | Non-Toxic
14 | 6.80 | – | Not Active | – | 1.483 µM | 70% | 30 µM (≈ 14.6 µg/mL) | Not Active | – | – | – | – | CCC(=O)c1ccc(-c2cn(CCN3CCCC3)nn2)cc1NC(=O)c1cc(=O)c2ccccc2o1 | – | – | –
15 | 6.49 | – | Not Active | – | < 0.1 µM | 92% | 7 µM (≈ 4.53 µg/mL) | Not Active | – | – | – | – | CCC(=O)c1ccc(-c2cn(-c3ccc(CCN4CCc5cc(OC)c(OC)cc5C4)cc3)nn2)cc1NC(=O)c1cccc(OC)n1 | – | – | Non-Toxic
16 | 6.78 | – | – | – | 0.445 µM | 81% | 3 µM (≈ 1.89 µg/mL) | Not Active | – | > 19% | < 5.00 | – | CCC(=O)c1ccc(-c2cn(-c3ccc(CCN4CCc5cc(OC)c(OC)cc5C4)cc3)nn2)cc1NC(=O)c1cccc(C)n1 | – | – | –
17 | 7.15 | – | Not Active | – | < 0.1 µM | 91% | 10 µM (≈ 6.62 µg/mL) | Not Active | – | – | – | – | CCC(=O)c1ccc(-c2cn(-c3ccc(CCN4CCc5cc(OC)c(OC)cc5C4)cc3)nn2)cc1NC(=O)c1cccc([N+](=O)[O-])n1 | – | – | –
18 | 5.44 | – | Not Active | – | – | 41% | – | Not Active | – | – | – | – | COc1cc2c(cc1OC)CN(CCc1ccc(-n3cc(-c4ccccc4)nn3)cc1)CC2 | – | – | –
19 | 6.92 | – | Not Active | – | < 0.1 µM | 78% | 7 µM (≈ 4.59 µg/mL) | Not Active | – | – | – | – | CCC(=O)c1ccc(-c2cn(-c3ccc(CCN4CCc5cc(OC)c(OC)cc5C4)cc3)nn2)cc1NC(=O)c1cc2ccccc2o1 | – | – | –
20 | 6.74 | – | Not Active | – | < 0.1 µM | 63% | 7 µM (≈ 4.7 µg/mL) | Not Active | – | – | – | – | CCC(=O)c1ccc(-c2cn(-c3ccc(CCN4CCc5cc(OC)c(OC)cc5C4)cc3)nn2)cc1NC(=O)c1ccc2c(n1)CCCC2 | – | – | –
21 | 6.48 | – | – | – | 0.855 µM | 75% | 7 µM (≈ 4.43 µg/mL) | Not Active | – | > 14% | < 4.73 | – | CCC(=O)c1ccc(-c2cn(-c3ccc(CCN4CCc5cc(OC)c(OC)cc5C4)cc3)nn2)cc1NC(=O)c1cccc(O)n1 | – | – | –
22 | 7.10 | – | Not Active | – | 0.149 µM | 65% | 7 µM (≈ 4.79 µg/mL) | Not Active | – | – | – | – | CCC(=O)c1ccc(-c2cn(-c3ccc(CCN4CCc5cc(OC)c(OC)cc5C4)cc3)nn2)cc1NC(=O)c1cc(=O)c2ccccc2o1 | – | – | –
23 | < 5.96 | – | – | – | 0.575 µM | > 71% | 3 µM (≈ 1.3 µg/mL) | – | – | > 41% | < 5.64 | < 5.71 | CCC(=O)c1ccc(-c2cn(CCO)nn2)cc1NC(=O)c1cc(=O)c2ccccc2o1 | – | > 33% | –
